ChEMBL document CHEMBL4513216, “Probing the Open Global Health Chemical Diversity Library for Multistage-Active Starting Points for Next-Generation Antimalarials” (ACS Infect Dis, 2020)

Assay: Toxicity liver stage against HepG2, at 10uM
Assay type: cell-based
Set-up: test concentration 10 uM, cell line HepG2-A16-CD81EGFP
Settings: human, HepG2-A16-CD81EGFP cells; read-out: INHIBITION
In short: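 Uninfected HepG2-A16-CD81EGFP cells, 3 × 10^3 per well, 1536-well, plated on prespotted compound at 10 μM final, parasite-free screening media added to match infected plates; puromycin 10 μM positive, DMSO 0.5% negative; run in parallel with 48 h PbLuc assay at 37 °C, 5% CO2; viability by CellTiter-Glo luminescence, normalized to controls.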

Molecule `COCCOc1ccc(C(=O)N[C@@H]2CNCCC[C@H]2O)cc1` has a cytotoxicity at 10 µM of 4.67%.
For `CC1(C)[C@H](Cc2cc(CO)on2)C[C@@H]1N(CC1CC1)CC1CC1`, the cytotoxicity at 10 µM was 3.82%.
In the case of `Cc1cc(N2CCCC2)nc(N(C)CCO)c1C#N`, the cytotoxicity at 10 µM is reported as 0.252%.
Work on `Cc1cccc(N2CCN(S(=O)(=O)CCN)CC2)c1` yielded a cytotoxicity at 10 µM of 0.0723%.
`CN1C(=O)C2(CCN(C(=O)C3CCOCC3)CC2)c2ccccc21` showed a cytotoxicity at 10 µM of 2.5%.
`CCN1C(=O)CCC12CCN(C(=O)c1ccco1)CC2` showed a cytotoxicity at 10 µM of -3.66%.
Molecule `CC(=O)NCC(=O)N1CCC2(CC1)C(=O)N(CC1CC1)c1ccccc12` has a cytotoxicity at 10 µM of -4.1%.
Work on `CCN(C)C(=O)c1ncn2c(C3CCN(S(C)(=O)=O)CC3)ccnc12` yielded a cytotoxicity at 10 µM of -3.68%.
In the case of `CC(=O)N1CCC2(CC1)C(=O)N(C)c1c(F)cccc12`, the cytotoxicity at 10 µM is reported as -11.2%.
Molecule `CC(C)N(C)Cc1cnc2n1CCN(Cc1cccc(C#N)c1)C2` has a cytotoxicity at 10 µM of 7.48%.
`CCOCC1CN(C(=O)C2=CCCC2)Cc2cnn(C)c21` (stereo unspecified) showed a cytotoxicity at 10 µM of 1.49%.
With `CCOC(=O)c1ccc(NC(=O)c2c(O)nc3c(c2O)CCCC3)cc1` the cytotoxicity at 10 µM was 8.46%.
With `Cc1cccc(NC(=O)Cc2cnc3n(C)c(=O)[nH]c(=O)n23)c1` the cytotoxicity at 10 µM was -5.17%.
Molecule `O=C(c1ccnnc1)N1CCC2(CC1)CC(N1CCOCC1)C2` has a cytotoxicity at 10 µM of 6.97%.
Molecule `CC(C)(C)NC(=O)c1ccn(COc2ccccc2Cl)n1` has a cytotoxicity at 10 µM of 10.7%.
Molecule `CSc1ccc(CNc2n[nH]c(C)n2)cc1` has a cytotoxicity at 10 µM of -3.58%.
`CCn1cc(NC(=O)c2c(C)nn(C)c2C)c(C(N)=O)n1` gave a cytotoxicity at 10 µM of 0.946%.
Molecule `CCOCCCNc1ncc(-c2onc(C)c2C)c(-c2ccco2)n1` has a cytotoxicity at 10 µM of 10.2%.
With `CNc1cccc(CC2COCCN(C(=O)c3cnn(C)c3)C2)n1` (stereo unspecified) the cytotoxicity at 10 µM was 2.64%.
With `CN(C)C(=O)C1CCc2nnc(CNC(=O)c3ccc(Cl)cc3Cl)n21` (stereo unspecified) the cytotoxicity at 10 µM was 7.61%.
Molecule `CC(C)(C)n1cc(C#N)cc1NC(=O)CCS(=O)(=O)C1CCCC1` has a cytotoxicity at 10 µM of -0.935%.
`CC(C)CCN1CCN(c2ncnc3nc(N)ccc23)CC1` gave a cytotoxicity at 10 µM of 11.5%.
Molecule `CC(C(N)=O)N1CCN(c2ncc(Cl)cn2)CC1` (stereo unspecified) has a cytotoxicity at 10 µM of -1.26%.
With `Cc1nn(C)c(Cl)c1C(=O)NCC1(C(N)=O)CCOCC1` the cytotoxicity at 10 µM was 1.64%.
In the case of `CCCc1nnc(SCC(=O)Nc2cc(C(C)(C)C)nn2C)[nH]1`, the cytotoxicity at 10 µM is reported as 10.7%.
In the case of `CC(C)(C)NC(=O)N1CCN2C(=O)OCC2C1` (stereo unspecified), the cytotoxicity at 10 µM is reported as -1.96%.
For `O=C(NC1CCN(c2ccccc2OC(F)F)C1)c1cccnc1` (stereo unspecified), the cytotoxicity at 10 µM was 6.89%.
`CCC(=O)NCC(=O)NC(Cc1ccccc1)c1sccc1C` (stereo unspecified) gave a cytotoxicity at 10 µM of 9.25%.
In the case of `CCSc1cc(C(=O)NC2CCN(C(=O)c3ccncc3)CC2)ccn1`, the cytotoxicity at 10 µM is reported as 5.88%.
`CC(C)(C)C(=O)NCCCC(=O)NC(C)(C)c1ccc2c(c1)OCO2` showed a cytotoxicity at 10 µM of 12.1%.
With `O=C(CCCn1cncn1)NC1(c2cccc(Br)c2)CC1` the cytotoxicity at 10 µM was 9.57%.
`CCc1cnc(CN(C)C2CCN(CC3CCN(C(C)=O)CC3)C2)o1` (stereo unspecified) gave a cytotoxicity at 10 µM of 4.84%.
With `N#Cc1ccccc1N1CCC(Nc2nccnc2C#N)CC1` the cytotoxicity at 10 µM was 12.9%.
In the case of `O=S(=O)(NCC1CCOC1)N1CCc2ccccc2C1` (stereo unspecified), the cytotoxicity at 10 µM is reported as -4.06%.
With `Cc1ccc(CNCc2c[nH]nc2C(C)(C)C)c(OC2CCOC2)c1` (stereo unspecified) the cytotoxicity at 10 µM was 13.8%.
`CCOCCN1CCN(CCOCC(F)(F)F)CC1` showed a cytotoxicity at 10 µM of 1.83%.
Work on `CNC(=O)c1cccc(NC(=O)CN2CCN(S(C)(=O)=O)CC2)c1` yielded a cytotoxicity at 10 µM of 1.82%.
Work on `CS(=O)(=O)NC[C@H]1OC[C@@H]2CN(Cc3cccnc3)CC[C@@H]21` yielded a cytotoxicity at 10 µM of 12.7%.
`Cc1ccc(N2CCC3(CCN(C(N)=O)CC3)CC2)nn1` gave a cytotoxicity at 10 µM of 1.62%.
In the case of `Cc1cnn(C2(C(=O)O)CCN(c3ccnc4cc(Cl)ccc34)CC2)c1`, the cytotoxicity at 10 µM is reported as -6.07%.
For `CSc1ccc(-c2nc(CN3CCCC(CNC(C)=O)C3)c(C)o2)cc1` (stereo unspecified), the cytotoxicity at 10 µM was 2.32%.
For `CSCCCN1C[C@H](NC(=O)c2ccc(C#N)nc2)[C@@H](C2CC2)C1`, the cytotoxicity at 10 µM was 2.72%.
`CCc1cc(NCC(O)CN2CCCCC2)ncn1` (stereo unspecified) gave a cytotoxicity at 10 µM of -0.714%.
Molecule `CC(C)c1cc(C(=O)N2CCN(CC3CC3)[C@@H]3CS(=O)(=O)C[C@@H]32)no1` has a cytotoxicity at 10 µM of -2.19%.
Molecule `COc1cc(C(=O)N2CC(Oc3ccccc3Cl)C2)ccn1` has a cytotoxicity at 10 µM of -3.52%.
Molecule `CC(C)CN1CC(c2nc(-c3ccc(F)cc3)c[nH]2)CC1=O` (stereo unspecified) has a cytotoxicity at 10 µM of 6.8%.
For `CCc1oc(C(=O)NCCNS(C)(=O)=O)cc1CN1CCCC1`, the cytotoxicity at 10 µM was 5.53%.
Molecule `CCCNc1ncc(CN2CCC3(CC2)CNC(=O)C3)cn1` has a cytotoxicity at 10 µM of -7.07%.
Molecule `CC(C)N1CCCC(C(=O)NCCCc2cnn(C)c2)C1` (stereo unspecified) has a cytotoxicity at 10 µM of 17.1%.
Work on `Cc1[nH]ccc1C(=O)N[C@H]1CN(S(C)(=O)=O)C[C@@H]1C1CC1` yielded a cytotoxicity at 10 µM of 3.28%.
With `COc1ccc2nc(CNC(=O)c3cc(C(C)C)on3)[nH]c2c1` the cytotoxicity at 10 µM was 0.0964%.
Work on `c1cc2c(cc1-n1nc(C3CC3)nc1-c1csnn1)OCCO2` yielded a cytotoxicity at 10 µM of 9.46%.
For `COc1nc2c(cc1C(=O)NCCc1nc(C)c(C(=O)O)s1)CCC2`, the cytotoxicity at 10 µM was 13.3%.
For `CCCS(=O)(=O)N1CCN(c2cc(-n3cnc(C)c3C)ncn2)CC1`, the cytotoxicity at 10 µM was 5.54%.
With `CN(C)C[C@@H]1CN(C(=O)Cc2cccc(O)c2)C[C@@H]1CO` the cytotoxicity at 10 µM was 1.92%.
In the case of `Cc1cc(O)nc(C2CCCN(Cc3ccncc3)C2)n1` (stereo unspecified), the cytotoxicity at 10 µM is reported as -2.81%.
Molecule `O=C(CN1CCOC(Cn2cccn2)C1)NCc1ccco1` (stereo unspecified) has a cytotoxicity at 10 µM of -14.6%.
With `CC(C)CN1CC(C(=O)NCc2ccnc(-n3cccn3)c2)CC1=O` (stereo unspecified) the cytotoxicity at 10 µM was -5.48%.
Molecule `Cn1ccc(CN2CCC(CC(=O)NC3CCCC3)CC2)cc1=O` has a cytotoxicity at 10 µM of -16.8%.
Work on `Cc1cc(CN(C)C(=O)NC2CCN(c3ncccn3)CC2)no1` yielded a cytotoxicity at 10 µM of -12.8%.
In the case of `Cc1cc(C)n(CC2CCCN2C(=O)CCc2ccco2)n1` (stereo unspecified), the cytotoxicity at 10 µM is reported as -3.75%.
With `Cc1nc(CNCC2CN(C3CC3)CCO2)cs1` (stereo unspecified) the cytotoxicity at 10 µM was -10.1%.
In the case of `Cc1cc(C(=O)N2CCCC(n3ccnc3)C2)c(C)n1C1CC1` (stereo unspecified), the cytotoxicity at 10 µM is reported as 1.19%.
In the case of `Cc1noc(Cl)c1CC(=O)N1CCCC(n2cccn2)C1` (stereo unspecified), the cytotoxicity at 10 µM is reported as -6.14%.
In the case of `CN(Cc1nnc(C2CC2)n1C)C1CCN(Cc2ccc(F)cc2)C1` (stereo unspecified), the cytotoxicity at 10 µM is reported as -7.17%.
`COc1ccc(CNCc2ccnc(N3CCOCC3)c2)cc1OC` gave a cytotoxicity at 10 µM of 1.64%.
With `CN1CCOC(CNC(=O)CCCOCCc2ccccc2)C1` (stereo unspecified) the cytotoxicity at 10 µM was -3.56%.
`CC(C)c1noc(CCCC(=O)N2CCC(Cc3cccnc3)CC2)n1` showed a cytotoxicity at 10 µM of -5.43%.
`CS(=O)(=O)N1CCC(NC(=O)COc2ccc(Cl)c(Cl)c2)CC1` gave a cytotoxicity at 10 µM of -6.46%.
In the case of `O=C1CC2(CCCNC2)C(=O)N1Cc1ccccc1` (stereo unspecified), the cytotoxicity at 10 µM is reported as 12.1%.
`O=C(C[C@@H]1COC[C@H]2CN(C3CCC3)C[C@@H]12)NCc1cccnc1` gave a cytotoxicity at 10 µM of 12.9%.
Molecule `N#Cc1cccc(CN2CC3(CCCCN3c3cncnc3)CC2=O)c1` (stereo unspecified) has a cytotoxicity at 10 µM of 2.53%.
`CCN(CC)Cc1cnc2n1CCN(Cc1c(C)noc1C)CC2` showed a cytotoxicity at 10 µM of 11.2%.
In the case of `CNC(=O)COC1COC2(CCN(c3ncccn3)CC2)C1` (stereo unspecified), the cytotoxicity at 10 µM is reported as -3.4%.
With `O=C(Nc1cnccn1)[C@H]1CO[C@H]2CCN(c3ncc(F)cn3)C[C@H]2C1` the cytotoxicity at 10 µM was 1.2%.
`CN(C)[C@@H]1CCN(S(=O)(=O)C2CC2)[C@H]1Cc1ccccc1` gave a cytotoxicity at 10 µM of -7.46%.
For `Cc1cnc(N2CC3(CCN(Cc4cccnc4)C3)C2)nc1`, the cytotoxicity at 10 µM was -2.36%.
In the case of `CC(C)CN1CCC2(C=C(C(=O)NC3CC3)c3ccccc32)CC1`, the cytotoxicity at 10 µM is reported as 1.11%.
`CCc1ccc2c(C3CN(CC4CCC4)C3)ncn2c1` showed a cytotoxicity at 10 µM of 7.11%.
`Cn1cc(N2CCC3(CCN(Cc4cccnc4)C3)C2=O)cn1` (stereo unspecified) gave a cytotoxicity at 10 µM of 3.63%.
Molecule `Cc1ccoc1C1=NNC(=CN2CCCC(Cn3cncn3)C2)O1` (stereo unspecified) has a cytotoxicity at 10 µM of -2.07%.
